ChEMBL document CHEMBL1131324 (J Med Chem, 1998)

What was measured:
[1] = biological target: 5-hydroxytryptamine receptor 1D (Homo sapiens, UniProt P28221); assay: Binding affinity for human 5-hydroxytryptamine 1D receptor
[2] = biological target: T1, 5-hydroxytryptamine receptor 1B (Homo sapiens, UniProt P28222); assay: Effect of compound on [35S]GTP-gamma-S, radioligand binding CHO cells expressing human 5-hydroxytryptamine 1B receptor; format: functional, cell-based
[3] = biological target: 5-hydroxytryptamine receptor 2A (Homo sapiens, UniProt P28223); assay: Binding affinity for human 5-hydroxytryptamine 2A receptor
Outline: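 Human cloned receptor expressed in HEK 293 cells; displacement of [³H]ketanserin in 50 mM Tris-HCl (pH 7.7 at 25 °C). Test compound over a concentration range, 30-45 min at 37 °C; filtration with ice-cold buffer wash, bound label by scintillation counting; pKi reported as mean (SEM, n) or individual values where n = 2.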

[4] = biological target: T1, 5-hydroxytryptamine receptor 1B; assay: Binding affinity for human 5-hydroxytryptamine 1B receptor

Chain of 5-hydroxytryptamine receptor 1D (P28221 whole entry): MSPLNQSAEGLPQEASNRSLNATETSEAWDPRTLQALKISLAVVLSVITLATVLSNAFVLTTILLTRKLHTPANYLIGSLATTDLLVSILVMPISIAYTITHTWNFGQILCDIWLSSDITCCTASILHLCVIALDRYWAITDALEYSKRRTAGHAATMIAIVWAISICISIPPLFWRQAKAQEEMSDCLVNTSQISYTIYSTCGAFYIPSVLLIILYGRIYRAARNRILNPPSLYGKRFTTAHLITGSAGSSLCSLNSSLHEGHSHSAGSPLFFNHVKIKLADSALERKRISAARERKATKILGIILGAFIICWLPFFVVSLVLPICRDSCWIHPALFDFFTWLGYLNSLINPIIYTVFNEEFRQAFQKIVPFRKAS
Chain of 5-hydroxytryptamine receptor 2A (P28223 whole entry): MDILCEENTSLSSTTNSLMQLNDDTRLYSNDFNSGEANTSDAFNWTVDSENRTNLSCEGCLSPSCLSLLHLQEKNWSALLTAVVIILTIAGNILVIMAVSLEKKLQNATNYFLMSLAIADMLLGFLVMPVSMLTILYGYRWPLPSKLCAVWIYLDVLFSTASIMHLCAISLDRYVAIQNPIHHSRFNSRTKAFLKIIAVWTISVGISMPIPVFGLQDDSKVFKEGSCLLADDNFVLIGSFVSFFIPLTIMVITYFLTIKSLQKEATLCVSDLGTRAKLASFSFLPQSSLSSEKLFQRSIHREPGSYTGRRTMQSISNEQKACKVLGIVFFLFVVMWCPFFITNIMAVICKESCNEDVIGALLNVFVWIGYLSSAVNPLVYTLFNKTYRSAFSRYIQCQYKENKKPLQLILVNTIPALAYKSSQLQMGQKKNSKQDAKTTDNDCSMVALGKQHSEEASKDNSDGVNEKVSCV
T1 sequence (P28222 whole entry): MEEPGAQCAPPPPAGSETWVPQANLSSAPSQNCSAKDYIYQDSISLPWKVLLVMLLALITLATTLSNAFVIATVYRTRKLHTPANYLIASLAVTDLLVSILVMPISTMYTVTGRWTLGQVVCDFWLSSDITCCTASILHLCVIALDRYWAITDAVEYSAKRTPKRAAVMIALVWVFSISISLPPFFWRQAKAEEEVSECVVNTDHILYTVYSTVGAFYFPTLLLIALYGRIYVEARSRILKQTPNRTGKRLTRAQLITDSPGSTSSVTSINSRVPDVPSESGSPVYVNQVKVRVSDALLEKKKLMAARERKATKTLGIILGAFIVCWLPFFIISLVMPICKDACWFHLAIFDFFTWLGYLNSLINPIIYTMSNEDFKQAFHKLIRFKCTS

| Structure (SMILES) | Ki [1] | [35S]GTPγS binding stimulation [2] | Ki [3] | Ki [4] |
| --- | --- | --- | --- | --- |
| COc1ccc(NC(=O)c2ccc(-c3ccc(-c4noc(C)n4)cc3C)cc2)cc1OCCN(C)C | 31.6 nM | 139% |  |  |
| COc1cc2c(cc1OCCN(C)C)N(C(=O)c1ccc(-c3ccc(-c4noc(C)n4)cc3C)cc1)CC2 | 5.01 nM |  | 316 nM | 0.501 nM |

Further lines, results first:

| Ki [1] | [35S]GTPγS binding stimulation [2] | Ki [3] | Ki [4] | Structure (SMILES) |
| --- | --- | --- | --- | --- |
| 39.8 nM |  | 126 nM | 12.6 nM | Cc1cc(C(=O)Nc2ccc(C)c(N3CCN(C)CC3)c2)ccc1Br |
| 20 nM | 91% | 3.98 nM | 2.51 nM | Cc1nc(-c2ccc(-c3ccc(C(=O)Nc4ccc5c(c4)N(CCN(C)C)CCO5)cc3)c(C)c2)no1 |
| 200 nM |  | 316 nM | 126 nM | Cc1cc(C(=O)Nc2cccc(N3CCN(C)CC3)c2)ccc1Br |
